For experiment [1], the target named is T1, Chymotrypsinogen B (Homo sapiens, UniProt P17538). Description: Inhibitory activity against chymotrypsinogen in the presence of Zn(II) (500 uM). In a few lines: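 Alpha-chymotrypsin at a final 0.4 μg/mL is added to a mix of Suc-AAPF-pNA (300 μM), ZnCl2 (500 μM) and varied inhibitor concentrations in pH 7.5 buffer (50 mM CaCl2, 50 mM Tris). Initial rates are followed at 405 nm at 25 °C. IC50 is read from a plot of % residual activity versus inhibitor concentration.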
T1 sequence (P17538 34-164 limits assumed, other chains not shown): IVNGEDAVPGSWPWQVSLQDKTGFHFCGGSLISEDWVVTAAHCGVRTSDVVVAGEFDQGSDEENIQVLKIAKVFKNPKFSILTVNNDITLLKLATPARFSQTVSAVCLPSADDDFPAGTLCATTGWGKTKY
T1 sequence (P17538 167-263 limits assumed, other chains not shown): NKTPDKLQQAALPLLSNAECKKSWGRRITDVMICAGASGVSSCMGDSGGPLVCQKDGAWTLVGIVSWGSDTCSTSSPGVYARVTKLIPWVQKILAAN

Experiment [2] deals with T1, Chymotrypsinogen B. Nature of the experiment: Inhibitory activity (up to 2 mM) against chymotrypsinogen in the absence of Zn(II); no inhibition.

SMILES strings stand for the structures. Active and inactive are the calls of the source. No cut-off for these calls is given here.

What is called IC50 is the point on the concentration scale where inhibition reaches its midpoint. Turning to `O=C(N[C@H](CS)Cc1ccccc1)c1ccccc1`, the IC50 at Chymotrypsinogen B [1] is 23 µM. For the same molecule, on Chymotrypsinogen B [2], the inhibition result is “inactive”. On the same counts, the results for `O=C(N[C@H](CS)Cc1ccccc1)[C@@H]1CCCN1C(=O)OCc1ccccc1` are 8 µM and “inactive”. As for `O=C(N[C@@H](CO)Cc1ccccc1)OCc1ccccc1`, at Chymotrypsinogen B [1], the IC50 was above 3000 µM. Further, the inhibition entry on Chymotrypsinogen B [2] is “inactive”. With `CC(=O)N[C@H](CS)Cc1ccccc1`, at Chymotrypsinogen B [1], the IC50 is above 800 µM. Also, the inhibition result on Chymotrypsinogen B [2] is “inactive”. As to `O=C(N[C@H](CS)Cc1ccccc1)OCc1ccccc1`, the concentration for half-maximal inhibition (IC50) on Chymotrypsinogen B [1] was 3.8 µM. Moreover, at Chymotrypsinogen B [2], the inhibition result was “inactive”. Take `O=C(N[C@H](CO)Cc1ccccc1)OCc1ccccc1`: the IC50 on Chymotrypsinogen B [1] was above 3000 µM. For `O=C(N[C@@H](CS)Cc1ccccc1)OCc1ccccc1`, the IC50 at Chymotrypsinogen B [1] is 6 µM. Besides, the inhibition entry on Chymotrypsinogen B [2] was “inactive”.
